Assays:
Assay type in all cases: functional
MDA-MB-468 = experiment: Antiproliferative activity against human MDA-MB-468 cells assessed as cell growth inhibition at 10 uM incubated for 48 hrs by sulforhodamine B assay relative to control
Procedure, shortened: (§1)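 NCI-60 single-dose screen at 10^-5 M. Cells grown in RPMI 1640 with 5% FBS and 2 mM L-glutamine, plated at 5,000–40,000 cells/well, and preincubated 24 h. Drug (DMSO stock) added and incubated 48 h at 37 °C, 5% CO2. Adherent cells fixed with cold TCA, stained with 0.4% SRB in 1% acetic acid, dye solubilized in 10 mM trizma base, A515 read. Percent growth taken against time-zero and untreated control.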

T47D = experiment: Antiproliferative activity against human T47D cells assessed as cell growth inhibition at 10 uM incubated for 48 hrs by sulforhodamine B assay relative to control; procedure, shortened: as §1
Hs-578T = experiment: Antiproliferative activity against human Hs-578T cells assessed as cell growth inhibition at 10 uM incubated for 48 hrs by sulforhodamine B assay relative to control; procedure, shortened: as §1
MCF7 = experiment: Antiproliferative activity against human MCF7 cells assessed as cell growth inhibition at 10 uM incubated for 48 hrs by sulforhodamine B assay relative to control; procedure, shortened: as §1
PC-3 = experiment: Antiproliferative activity against human PC-3 cells assessed as cell growth inhibition at 10 uM incubated for 48 hrs by sulforhodamine B assay relative to control; procedure, shortened: as §1
RXF 393 = experiment: Antiproliferative activity against human RXF 393 cells assessed as cell growth inhibition at 10 uM incubated for 48 hrs by sulforhodamine B assay relative to control; procedure, shortened: as §1
ACHN = experiment: Antiproliferative activity against human ACHN cells assessed as cell growth inhibition at 10 uM incubated for 48 hrs by sulforhodamine B assay relative to control
Procedure, shortened: (§2)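 Single-dose NCI-60 prescreen at 10^-5 M. Cells in RPMI 1640 with 5% FBS and 2 mM L-glutamine, seeded 5,000–40,000 cells/well with 24 h preincubation, then drug exposure for 48 h at 37 °C under 5% CO2. Growth read by SRB staining of TCA-fixed cells at 515 nm against time-zero and untreated controls. Negative growth values denote cell kill.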

A498 = experiment: Antiproliferative activity against human A498 cells assessed as cell growth inhibition at 10 uM incubated for 48 hrs by sulforhodamine B assay relative to control; procedure, shortened: as §2
786-0 = experiment: Antiproliferative activity against human 786-0 cells assessed as cell growth inhibition at 10 uM incubated for 48 hrs by sulforhodamine B assay relative to control; procedure, shortened: as §2
NCI/ADR-RES = experiment: Antiproliferative activity against human NCI/ADR-RES cells assessed as cell growth inhibition at 10 uM incubated for 48 hrs by sulforhodamine B assay relative to control; procedure, shortened: as §1
OVCAR-5 = experiment: Antiproliferative activity against human OVCAR-5 cells assessed as cell growth inhibition at 10 uM incubated for 48 hrs by sulforhodamine B assay relative to control; procedure, shortened: as §1
OVCAR-4 = experiment: Antiproliferative activity against human OVCAR-4 cells assessed as cell growth inhibition at 10 uM incubated for 48 hrs by sulforhodamine B assay relative to control; procedure, shortened: as §1
IGROV-1 = experiment: Antiproliferative activity against human IGROV-1 cells assessed as cell growth inhibition at 10 uM incubated for 48 hrs by sulforhodamine B assay relative to control; procedure, shortened: as §1
SK-MEL-5 = experiment: Antiproliferative activity against human SK-MEL-5 cells assessed as cell growth inhibition at 10 uM incubated for 48 hrs by sulforhodamine B assay relative to control; procedure, shortened: as §1
M14 = experiment: Antiproliferative activity against human M14 cells assessed as cell growth inhibition at 10 uM incubated for 48 hrs by sulforhodamine B assay relative to control; procedure, shortened: as §1
LOX IMVI = experiment: Antiproliferative activity against human LOX IMVI cells assessed as cell growth inhibition at 10 uM incubated for 48 hrs by sulforhodamine B assay relative to control; procedure, shortened: as §1
U-251 = experiment: Antiproliferative activity against human U-251 cells assessed as cell growth inhibition at 10 uM incubated for 48 hrs by sulforhodamine B assay relative to control; procedure, shortened: as §1
SF-539 = experiment: Antiproliferative activity against human SF-539 cells assessed as cell growth inhibition at 10 uM incubated for 48 hrs by sulforhodamine B assay relative to control; procedure, shortened: as §1
SF-268 = experiment: Antiproliferative activity against human SF-268 cells assessed as cell growth inhibition at 10 uM incubated for 48 hrs by sulforhodamine B assay relative to control; procedure, shortened: as §1
SW-620 = experiment: Antiproliferative activity against human SW620 cells assessed as cell growth inhibition at 10 uM incubated for 48 hrs by sulforhodamine B assay relative to control; procedure, shortened: as §1
HCT-15 = experiment: Antiproliferative activity against human HCT-15 cells assessed as cell growth inhibition at 10 uM incubated for 48 hrs by sulforhodamine B assay relative to control
Procedure, shortened: (§3)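 NCI-60 one-dose prescreen at 10^-5 M. Cells grown in RPMI 1640 with 5% FBS and 2 mM glutamine, preincubated 24 h, then exposed 48 h at 37 °C. Adherent lines TCA-fixed, SRB-stained, A515 read. Growth percent relative to time-zero and control; negative values mean cell kill.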

NCI-H522 = experiment: Antiproliferative activity against human NCI-H522 cells assessed as cell growth inhibition at 10 uM incubated for 48 hrs by sulforhodamine B assay relative to control; procedure, shortened: as §1
NCI-H460 = experiment: Antiproliferative activity against human NCI-H460 cells assessed as cell growth inhibition at 10 uM incubated for 48 hrs by sulforhodamine B assay relative to control; procedure, shortened: as §1
NCI-H322M = experiment: Antiproliferative activity against human NCI-H322M cells assessed as cell growth inhibition at 10 uM incubated for 48 hrs by sulforhodamine B assay relative to control; procedure, shortened: as §1
NCI-H23 = experiment: Antiproliferative activity against human NCI-H23 cells assessed as cell growth inhibition at 10 uM incubated for 48 hrs by sulforhodamine B assay relative to control; procedure, shortened: as §1
NCI-H226 = experiment: Antiproliferative activity against human NCI-H226 cells assessed as cell growth inhibition at 10 uM incubated for 48 hrs by sulforhodamine B assay relative to control; procedure, shortened: as §1
EKVX = experiment: Antiproliferative activity against human EKVX cells assessed as cell growth inhibition at 10 uM incubated for 48 hrs by sulforhodamine B assay relative to control; procedure, shortened: as §3
A549 = experiment: Antiproliferative activity against human A549 cells assessed as cell growth inhibition at 10 uM incubated for 48 hrs by sulforhodamine B assay relative to control; procedure, shortened: as §2
RPMI-8226 = experiment: Antiproliferative activity against human RPMI-8226 cells assessed as cell growth inhibition at 10 uM incubated for 48 hrs by sulforhodamine B assay relative to control; procedure, shortened: as §1
MOLT-4 = experiment: Antiproliferative activity against human MOLT-4 cells assessed as cell growth inhibition at 10 uM incubated for 48 hrs by sulforhodamine B assay relative to control; procedure, shortened: as §1
CCRF-CEM = experiment: Antiproliferative activity against human CCRF-CEM cells assessed as cell growth inhibition at 10 uM incubated for 48 hrs by sulforhodamine B assay relative to control; procedure, shortened: as §2
HOP-92 = experiment: Antiproliferative activity against human HOP-92 cells assessed as cell growth inhibition at 10 uM incubated for 48 hrs by sulforhodamine B assay relative to control; procedure, shortened: as §3

| Structure (SMILES) | inhibition at 10 µM (MDA-MB-468) [%] | inhibition at 10 µM (T47D) [%] | inhibition at 10 µM (Hs-578T) [%] | inhibition at 10 µM (MCF7) [%] | inhibition at 10 µM (PC-3) [%] | inhibition at 10 µM (RXF 393) [%] | inhibition at 10 µM (ACHN) [%] | inhibition at 10 µM (A498) [%] | inhibition at 10 µM (786-0) [%] | inhibition at 10 µM (NCI/ADR-RES) [%] | inhibition at 10 µM (OVCAR-5) [%] | inhibition at 10 µM (OVCAR-4) [%] | inhibition at 10 µM (IGROV-1) [%] | inhibition at 10 µM (SK-MEL-5) [%] | inhibition at 10 µM (M14) [%] | inhibition at 10 µM (LOX IMVI) [%] | inhibition at 10 µM (U-251) [%] | inhibition at 10 µM (SF-539) [%] | inhibition at 10 µM (SF-268) [%] | inhibition at 10 µM (SW-620) [%] | other results |
| --- | --- | --- | --- | --- | --- | --- | --- | --- | --- | --- | --- | --- | --- | --- | --- | --- | --- | --- | --- | --- | --- |
| c1cn2cc(-c3ccc4ncn(C5CCCCC5)c4c3)nc(-c3ccc4ncn(C5CCCCC5)c4c3)c2n1 | 31.4 | 54.9 | 43.3 | 45 | 64.2 | 16.8 | 45.1 | 26.2 | 34.3 | 48.8 | 7.18 | 22.8 | 60.8 | 55.7 | 40.6 | 67 | 69 | 16.7 | 41.7 | 35.6 | inhibition at 10 µM (HCT-15): 57.1%; inhibition at 10 µM (NCI-H522): 49.4%; inhibition at 10 µM (NCI-H460): 53%; inhibition at 10 µM (NCI-H322M): 39.1%; inhibition at 10 µM (NCI-H23): 28.2%; inhibition at 10 µM (NCI-H226): 46.7%; inhibition at 10 µM (EKVX): 30.8%; inhibition at 10 µM (A549): 57.6%; inhibition at 10 µM (RPMI-8226): 89.1%; inhibition at 10 µM (MOLT-4): 79.1%; inhibition at 10 µM (CCRF-CEM): 78.5% |
| c1ccc(Cn2cnc3ccc(-c4nc(-c5ccc6c(c5)ncn6C5CCCCC5)cn5ccnc45)cc32)cc1 | -35.7 | -2.12 | 99.6 | 98 | -39.5 | -76.9 | 80.1 | -71.8 | -19.4 | 99.5 | -29 | 83.2 | 94.2 | -84 | -4.44 | -87 | -22.8 | -77.6 | -0.11 | 97.8 | inhibition at 10 µM (HCT-15): -9.03%; inhibition at 10 µM (NCI-H522): -35.2%; inhibition at 10 µM (NCI-H460): -20.3%; inhibition at 10 µM (NCI-H322M): 84%; inhibition at 10 µM (NCI-H23): -22.8%; inhibition at 10 µM (NCI-H226): -63.1%; inhibition at 10 µM (HOP-92): -83.6%; inhibition at 10 µM (EKVX): -12.2%; inhibition at 10 µM (A549): -5.05%; inhibition at 10 µM (RPMI-8226): -41.2%; inhibition at 10 µM (MOLT-4): 95.6%; inhibition at 10 µM (CCRF-CEM): 94.4% |
| COc1ccc(-c2cn3ccnc3c(-c3ccc4ncn(C5CCCCC5)c4c3)n2)cc1 | 97.4 | -8.6 | 80 | 80.2 | 95.2 | -8.48 | 61 | -12.3 | 83.2 | 87.2 | 58.8 | 46.4 | 53.4 | 92.3 | 89.2 | 69.6 | 80.9 | -43.4 | 49.9 | 77.8 | inhibition at 10 µM (HCT-15): 78.8%; inhibition at 10 µM (NCI-H522): -20.9%; inhibition at 10 µM (NCI-H460): 91.1%; inhibition at 10 µM (NCI-H322M): 31.5%; inhibition at 10 µM (NCI-H23): 62.1%; inhibition at 10 µM (NCI-H226): 35.9%; inhibition at 10 µM (HOP-92): 52.3%; inhibition at 10 µM (EKVX): 56.6%; inhibition at 10 µM (A549): 68.6%; inhibition at 10 µM (RPMI-8226): 95.6%; inhibition at 10 µM (MOLT-4): 82.8%; inhibition at 10 µM (CCRF-CEM): 93.3% |
| Brc1ccc(-c2cn3ccnc3c(-c3ccc4ncn(C5CCCCC5)c4c3)n2)cc1 | 33.7 | 55 | 24.5 | 46.4 | 42.4 | 34 | 21.4 | 20.7 | 18 | 30.5 | 8.95 | 10.5 | 9.4 | 23.6 | 26.9 | 30.7 | 23.7 | 24.4 | 15.5 | 21.9 | inhibition at 10 µM (HCT-15): 35.8%; inhibition at 10 µM (NCI-H522): 35.5%; inhibition at 10 µM (NCI-H460): 13.2%; inhibition at 10 µM (NCI-H322M): 4.21%; inhibition at 10 µM (NCI-H23): 8.38%; inhibition at 10 µM (NCI-H226): 23.3%; inhibition at 10 µM (HOP-92): 34.1%; inhibition at 10 µM (EKVX): 16.2%; inhibition at 10 µM (A549): 15.3%; inhibition at 10 µM (RPMI-8226): 32%; inhibition at 10 µM (MOLT-4): 20.4% |

Source: ChEMBL document CHEMBL5247578, “Effective synthesis of benzimidazoles-imidazo[1,2-a]pyrazine conjugates: A comparative study of mono-and bis-benzimidazoles for antitumor activity” (Eur J Med Chem, 2019)
